In ChEMBL document CHEMBL3102751, “Cholinesterase inhibitory activity versus aromatic core multiplicity: a facile green synthesis and molecular docking study of novel piperidone embedded thiazolopyrimidines” (Bioorg Med Chem, 2014):

What was measured:
[1] = biological target: Acetylcholinesterase (Electrophorus electricus, UniProt O42275); assay: Inhibition of Electrophorus electricus acetylcholinesterase using acetylthiocholine iodide as substrate preincubated for 15 mins followed by substrate addition measured for 30 mins by Ellman's method
Sequence of Acetylcholinesterase (O42275 whole entry): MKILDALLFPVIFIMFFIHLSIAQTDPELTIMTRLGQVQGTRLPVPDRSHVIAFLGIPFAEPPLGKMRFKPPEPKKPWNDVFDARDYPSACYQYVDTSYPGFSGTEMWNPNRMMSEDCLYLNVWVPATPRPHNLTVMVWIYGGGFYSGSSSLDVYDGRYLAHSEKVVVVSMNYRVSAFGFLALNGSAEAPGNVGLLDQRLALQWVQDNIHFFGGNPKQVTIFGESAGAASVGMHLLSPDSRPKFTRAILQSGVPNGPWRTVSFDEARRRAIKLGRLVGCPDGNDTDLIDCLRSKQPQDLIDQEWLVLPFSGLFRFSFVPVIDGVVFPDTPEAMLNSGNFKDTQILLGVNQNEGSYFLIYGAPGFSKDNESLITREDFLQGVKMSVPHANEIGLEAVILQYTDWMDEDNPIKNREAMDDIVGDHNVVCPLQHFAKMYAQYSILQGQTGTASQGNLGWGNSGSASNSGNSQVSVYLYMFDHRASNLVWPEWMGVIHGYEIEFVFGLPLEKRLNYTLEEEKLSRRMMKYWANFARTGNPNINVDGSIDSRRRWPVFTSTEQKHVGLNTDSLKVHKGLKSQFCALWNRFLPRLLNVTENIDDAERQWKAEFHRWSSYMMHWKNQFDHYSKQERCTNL

[2] = biological target: Cholinesterase (Equus caballus, UniProt P81908); assay: Inhibition of equine serum butyrylcholinesterase using S-butyrylthiocholine chloride as substrate preincubated for 15 mins followed by substrate addition measured for 30 mins by Ellman's method
Sequence of Cholinesterase (P81908 whole entry): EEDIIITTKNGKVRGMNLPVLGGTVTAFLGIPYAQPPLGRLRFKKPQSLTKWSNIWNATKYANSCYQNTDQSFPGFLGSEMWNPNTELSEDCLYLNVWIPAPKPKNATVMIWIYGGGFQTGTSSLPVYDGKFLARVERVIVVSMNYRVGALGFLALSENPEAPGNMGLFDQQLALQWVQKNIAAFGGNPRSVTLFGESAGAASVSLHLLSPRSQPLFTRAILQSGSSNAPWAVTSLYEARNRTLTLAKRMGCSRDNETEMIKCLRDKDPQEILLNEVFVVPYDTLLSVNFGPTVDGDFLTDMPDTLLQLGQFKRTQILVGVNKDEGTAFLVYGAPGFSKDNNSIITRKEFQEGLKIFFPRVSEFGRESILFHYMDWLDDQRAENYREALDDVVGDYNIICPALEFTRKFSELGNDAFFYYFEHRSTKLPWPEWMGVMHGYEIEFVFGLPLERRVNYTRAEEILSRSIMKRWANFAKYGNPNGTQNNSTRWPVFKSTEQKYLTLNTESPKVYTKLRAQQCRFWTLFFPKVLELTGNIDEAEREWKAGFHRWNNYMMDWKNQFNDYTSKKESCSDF
How it was run: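 Modified Ellman assay in 0.1 M sodium phosphate buffer, pH 8. Samples were prepared in DMSO, with 1% DMSO in the final mix. Equine serum BChE was incubated with sample for 15 min at 25 °C. 10 mM DTNB stock was then added, followed by 14 mM S-butyrylthiocholine chloride stock. Absorbance at 412 nm was read for 30 min, and % inhibition was calculated relative to control.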

[3] = Selectivity ratio of IC50 for Electrophorus electricus acetylcholinesterase to IC50 for equine serum butyrylcholinesterase
[4] = Selectivity ratio of IC50 for equine serum butyrylcholinesterase to IC50 for Electrophorus electricus acetylcholinesterase

SMILES | IC50 [1] [µM] | IC50 [2] [µM] | Ratio IC50 [3] | Ratio IC50 [4]
S=C1NC2/C(=C/c3ccccc3Cl)CNCC2C(c2ccccc2Cl)N1 (stereo not drawn) | 32.3 | 2.91 | – | –
Clc1ccc(C2=CSC3=NC4=C(CNC/C4=C\c4ccccc4Cl)C(c4ccccc4Cl)N23)cc1 (stereo not drawn) | 5.2 | 7.65 | 0.68 | 1.47
Fc1ccc(/C=C2\CNCC3=C2N=C2SC=C(c4ccc(Cl)cc4)N2C3c2ccc(F)cc2)cc1 (stereo not drawn) | 10.3 | 22.2 | 0.46 | 2.16
Fc1ccc(/C=C2\CNCC3C2NC(=S)NC3c2ccc(F)cc2)cc1 (stereo not drawn) | 37.2 | 28.8 | – | –
Fc1ccc(C2=CSC3=NC4=C(CNC/C4=C\c4ccccc4Cl)C(c4ccccc4Cl)N23)cc1 (stereo not drawn) | 6.03 | 4.63 | 0.76 | 1.3
COc1ccccc1/C=C1\CNCC2=C1N=C1SC=C(c3ccccc3)N1C2c1ccccc1OC (stereo not drawn) | 4.23 | 4.1 | 1.03 | 0.97
COc1ccccc1/C=C1\CNCC2C1NC(=S)NC2c1ccccc1OC (stereo not drawn) | 0.8 | 1.18 | – | –
Cc1ccc(/C=C2\CNCC3=C2N=C2SC=C(c4ccc(F)cc4)N2C3c2ccc(C)cc2)cc1 (stereo not drawn) | 6.47 | 4.91 | 1.32 | 0.76
C1=C(c2ccccc2)N2C(=NC3=C(CNC/C3=C\c3ccccc3)C2c2ccccc2)S1 (stereo not drawn) | 1.47 | 1.74 | 0.84 | 1.19
Fc1ccc(/C=C2\CNCC3=C2N=C2SC=C(c4ccccc4)N2C3c2ccc(F)cc2)cc1 (stereo not drawn) | 4.04 | 3.95 | 1.02 | 0.98
COc1ccc(C2=CSC3=NC4=C(CNC/C4=C\c4ccccc4)C(c4ccccc4)N23)cc1 (stereo not drawn) | 15.9 | 10.4 | 1.52 | 0.65
Cc1ccc(/C=C2\CNCC3=C2N=C2SC=C(c4ccc(Cl)cc4)N2C3c2ccc(C)cc2)cc1 (stereo not drawn) | 21.7 | 32.6 | 0.67 | 1.5
Clc1ccc(/C=C2\CNCC3=C2N=C2SC=C(c4ccc(Cl)cc4)N2C3c2ccc(Cl)cc2)cc1 (stereo not drawn) | 5.37 | 27.4 | 0.2 | 5.11
COc1ccc(C2=CSC3=NC4=C(CNC/C4=C\c4ccccc4Cl)C(c4ccccc4Cl)N23)cc1 (stereo not drawn) | 7.97 | 12.6 | 0.63 | 1.58
COc1ccc(C2=CSC3=NC4=C(CNC/C4=C\c4ccc(F)cc4)C(c4ccc(F)cc4)N23)cc1 (stereo not drawn) | 22.4 | 26.5 | 0.84 | 1.18
COc1ccccc1/C=C1\CNCC2=C1N=C1SC=C(c3ccc(Cl)cc3)N1C2c1ccccc1OC (stereo not drawn) | 5.08 | 29.3 | 0.17 | 5.76
COc1ccccc1/C=C1\CNCC2=C1N=C1SC=C(c3ccc(F)cc3)N1C2c1ccccc1OC (stereo not drawn) | 5.5 | 8.75 | 0.63 | 1.59
Cc1ccc(/C=C2\CNCC3C2NC(=S)NC3c2ccc(C)cc2)cc1 (stereo not drawn) | 37.5 | 6.27 | – | –
Fc1ccc(C2=CSC3=NC4=C(CNC/C4=C\c4ccccc4)C(c4ccccc4)N23)cc1 (stereo not drawn) | 20.3 | 7.91 | 2.57 | 0.39
COc1ccc(C2=CSC3=NC4=C(CNC/C4=C\c4ccc(Cl)cc4)C(c4ccc(Cl)cc4)N23)cc1 (stereo not drawn) | 8.44 | 12.8 | 0.66 | 1.52
COc1ccc(C2=CSC3=NC4=C(CNC/C4=C\c4ccc(C)cc4)C(c4ccc(C)cc4)N23)cc1 (stereo not drawn) | 10.4 | 10.5 | 0.99 | 1.01
S=C1NC2/C(=C/c3ccc(Cl)cc3)CNCC2C(c2ccc(Cl)cc2)N1 (stereo not drawn) | 2.25 | 6.26 | – | –
Clc1ccccc1/C=C1\CNCC2=C1N=C1SC=C(c3ccccc3)N1C2c1ccccc1Cl (stereo not drawn) | 2.05 | 2.68 | 0.77 | 1.3
Cc1ccc(/C=C2\CNCC3=C2N=C2SC=C(c4ccccc4)N2C3c2ccc(C)cc2)cc1 (stereo not drawn) | 0.53 | 1.71 | 0.31 | 3.21
Clc1ccc(/C=C2\CNCC3=C2N=C2SC=C(c4ccccc4)N2C3c2ccc(Cl)cc2)cc1 (stereo not drawn) | 1.62 | 2.18 | 0.74 | 1.35
Fc1ccc(C2=CSC3=NC4=C(CNC/C4=C\c4ccc(Cl)cc4)C(c4ccc(Cl)cc4)N23)cc1 (stereo not drawn) | 5.73 | 15.8 | 0.36 | 2.75
Fc1ccc(/C=C2\CNCC3=C2N=C2SC=C(c4ccc(F)cc4)N2C3c2ccc(F)cc2)cc1 (stereo not drawn) | 13.2 | 15.8 | 0.83 | 1.2
Clc1ccc(C2=CSC3=NC4=C(CNC/C4=C\c4ccccc4)C(c4ccccc4)N23)cc1 (stereo not drawn) | 23.9 | 44.3 | 0.54 | 1.86
S=C1NC2/C(=C/c3ccccc3)CNCC2C(c2ccccc2)N1 (stereo not drawn) | 19.3 | 3.78 | – | –
COc1ccc(C2=CSC3=NC4=C(CNC/C4=C\c4ccccc4OC)C(c4ccccc4OC)N23)cc1 (stereo not drawn) | 12 | 18.6 | 0.64 | 1.55
